Assay results from ChEMBL document CHEMBL1140983, “Pyrazoles and pyrazolines as neural and inducible nitric oxide synthase (nNOS and iNOS) potential inhibitors (III)” (Eur J Med Chem, 2008).

Columns and labels:
[1] = target: Nitric oxide synthase, inducible (Rattus norvegicus) (UniProt Q06518); assay: Inhibition of iNOS in LPS-induced rat lungs assessed as conversion of L-[3H]arginine to L-[3H]citrulline at 1 mM by liquid scintillation spectroscopy
How it was run: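 iNOS induced by LPS 20 mg/kg i.v. in rats; lungs taken 8 h later, homogenized in ice-cold Tris buffer (pH 7.6) with protease inhibitors, then incubated with 10 mM EDTA to remove nNOS activity. Activity read as [3H]-citrulline from L-[3H]-arginine by the striatal-assay procedure, compound at 1 mM final, 37 °C 30 min; mean ± SEM, three experiments in triplicate.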

[2] = target: Nitric oxide synthase 1 (Rattus norvegicus) (UniProt P29476); assay: Inhibition of nNOS in Wistar rat striata assessed as conversion of L-[3H]arginine to L-[3H]citrulline at 1 mM by liquid scintillation spectroscopy
How it was run: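 Male Wistar rats (200–250 g); fresh striata homogenized in Tris buffer (pH 7.6) with protease inhibitors, spun 1000 g 5 min, supernatant used. Incubation: 25 mM Tris, 1 mM DTT, 30 µM H4-biopterin, 10 µM FAD, 0.1 mM CaCl2, 10 µM L-arginine plus 50 nM L-[3H]-arginine; started with NADPH (0.75 mM final) and compound in DMSO (1 mM final), 37 °C 30 min. Dowex-50W separation; NADPH-omitted blank subtracted; mean ± SEM, three experiments in triplicate.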

Sequence of Nitric oxide synthase 1 (Rattus norvegicus) (P29476 whole entry): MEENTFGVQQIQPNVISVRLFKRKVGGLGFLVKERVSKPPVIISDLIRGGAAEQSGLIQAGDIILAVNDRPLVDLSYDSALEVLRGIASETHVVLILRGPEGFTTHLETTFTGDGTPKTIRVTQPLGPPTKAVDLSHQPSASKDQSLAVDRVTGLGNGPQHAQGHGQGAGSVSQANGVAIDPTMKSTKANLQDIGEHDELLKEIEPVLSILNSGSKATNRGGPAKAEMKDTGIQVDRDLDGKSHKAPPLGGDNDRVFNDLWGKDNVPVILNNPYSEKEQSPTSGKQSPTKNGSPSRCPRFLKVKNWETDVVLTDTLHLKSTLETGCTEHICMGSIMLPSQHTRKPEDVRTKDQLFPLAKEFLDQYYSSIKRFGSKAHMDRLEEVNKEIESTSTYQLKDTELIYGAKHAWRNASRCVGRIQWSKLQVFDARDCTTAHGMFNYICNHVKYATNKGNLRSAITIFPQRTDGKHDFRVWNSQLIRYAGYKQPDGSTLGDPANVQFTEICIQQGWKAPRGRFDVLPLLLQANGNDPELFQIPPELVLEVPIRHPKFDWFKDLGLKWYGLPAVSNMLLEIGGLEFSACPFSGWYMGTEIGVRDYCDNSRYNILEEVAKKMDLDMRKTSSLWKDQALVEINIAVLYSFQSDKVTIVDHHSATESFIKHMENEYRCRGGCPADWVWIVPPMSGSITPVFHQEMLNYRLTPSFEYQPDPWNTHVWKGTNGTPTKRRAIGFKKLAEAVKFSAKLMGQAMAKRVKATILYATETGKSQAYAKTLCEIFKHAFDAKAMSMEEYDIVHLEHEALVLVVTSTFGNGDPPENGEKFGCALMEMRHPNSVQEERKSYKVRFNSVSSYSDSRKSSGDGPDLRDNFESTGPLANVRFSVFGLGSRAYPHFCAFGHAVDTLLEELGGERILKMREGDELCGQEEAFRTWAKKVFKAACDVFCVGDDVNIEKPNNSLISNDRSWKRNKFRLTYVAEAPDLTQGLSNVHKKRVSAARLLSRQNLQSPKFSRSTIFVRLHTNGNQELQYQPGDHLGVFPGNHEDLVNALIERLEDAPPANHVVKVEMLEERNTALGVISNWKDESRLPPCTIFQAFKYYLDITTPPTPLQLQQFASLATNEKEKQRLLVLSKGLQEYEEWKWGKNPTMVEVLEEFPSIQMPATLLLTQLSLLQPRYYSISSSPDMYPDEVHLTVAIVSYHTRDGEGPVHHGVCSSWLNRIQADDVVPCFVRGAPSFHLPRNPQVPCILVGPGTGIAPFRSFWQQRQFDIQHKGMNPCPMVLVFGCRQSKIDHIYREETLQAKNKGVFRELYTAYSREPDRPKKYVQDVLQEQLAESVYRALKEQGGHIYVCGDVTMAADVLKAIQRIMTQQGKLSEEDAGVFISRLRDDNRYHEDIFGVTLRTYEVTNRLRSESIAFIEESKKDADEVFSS
Sequence of Nitric oxide synthase, inducible (Rattus norvegicus) (Q06518 whole entry): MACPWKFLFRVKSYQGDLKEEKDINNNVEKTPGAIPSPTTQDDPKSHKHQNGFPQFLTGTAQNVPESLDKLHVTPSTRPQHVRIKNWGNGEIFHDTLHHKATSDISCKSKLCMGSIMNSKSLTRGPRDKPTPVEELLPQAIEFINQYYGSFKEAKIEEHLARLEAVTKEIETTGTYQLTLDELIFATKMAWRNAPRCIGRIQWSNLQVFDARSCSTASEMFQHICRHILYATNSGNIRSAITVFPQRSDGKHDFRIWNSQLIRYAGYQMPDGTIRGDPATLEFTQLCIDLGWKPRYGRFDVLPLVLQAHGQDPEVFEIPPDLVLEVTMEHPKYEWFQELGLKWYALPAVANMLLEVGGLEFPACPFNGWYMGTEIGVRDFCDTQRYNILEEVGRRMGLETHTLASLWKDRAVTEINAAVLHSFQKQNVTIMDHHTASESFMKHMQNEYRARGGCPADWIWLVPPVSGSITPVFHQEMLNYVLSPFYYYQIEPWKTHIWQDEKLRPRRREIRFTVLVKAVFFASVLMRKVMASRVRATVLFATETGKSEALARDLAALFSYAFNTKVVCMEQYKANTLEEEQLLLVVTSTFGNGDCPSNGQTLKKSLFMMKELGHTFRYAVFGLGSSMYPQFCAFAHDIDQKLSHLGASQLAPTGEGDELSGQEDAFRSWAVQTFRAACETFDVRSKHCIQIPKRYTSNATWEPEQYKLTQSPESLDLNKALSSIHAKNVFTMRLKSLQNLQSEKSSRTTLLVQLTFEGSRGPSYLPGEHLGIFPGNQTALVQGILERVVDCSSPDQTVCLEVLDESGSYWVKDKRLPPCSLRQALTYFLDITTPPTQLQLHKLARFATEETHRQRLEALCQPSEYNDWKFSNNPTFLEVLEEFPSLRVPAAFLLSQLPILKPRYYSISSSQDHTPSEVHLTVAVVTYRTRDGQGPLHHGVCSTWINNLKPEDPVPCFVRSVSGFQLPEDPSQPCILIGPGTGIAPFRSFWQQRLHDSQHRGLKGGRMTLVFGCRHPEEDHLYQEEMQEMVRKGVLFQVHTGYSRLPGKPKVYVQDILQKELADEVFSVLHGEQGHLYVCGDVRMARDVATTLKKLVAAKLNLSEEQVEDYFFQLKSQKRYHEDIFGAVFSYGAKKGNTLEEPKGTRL

inhibition [1]	inhibition [2]	SMILES
12.7%	-9.8%	CCOC(=O)C1CC(C(=O)c2ccccc2N)=NN1C (stereo not drawn)
13.5%	21.9%	CCOC(=O)c1cc(C(=O)c2ccccc2N)nn1Cc1ccccc1
17.1%	1.7%	CCOC(=O)C1CC(C(=O)c2cc(OC)ccc2N)=NN1CC (stereo not drawn)
14.7%	41.5%	CCOC(=O)C1CC(C(=O)c2cc(Cl)ccc2N)=NN1CC (stereo not drawn)
-1.5%	22.1%	CCOC(=O)C1CC(C(=O)c2ccccc2N)=NN1CC (stereo not drawn)
12.2%	29.6%	CCCCN1N=C(C(=O)c2ccccc2N)CC1C(=O)OCC (stereo not drawn)
10.5%	9.3%	CCOC(=O)C1CC(C(=O)c2cc(OC)ccc2N)=NN1Cc1ccccc1 (stereo not drawn)
17.3%	18.3%	CCOC(=O)C1CC(C(=O)c2cc(Cl)ccc2N)=NN1Cc1ccccc1 (stereo not drawn)
22.9%	1.3%	CCOC(=O)C1CC(C(=O)c2cc(Cl)ccc2N)=NN1C (stereo not drawn)
50.4%	2.7%	CCOC(=O)c1cc(C(=O)c2cc(Cl)ccc2N)nn1Cc1ccccc1
10.5%	38.5%	CCCCN1N=C(C(=O)c2cc(Cl)ccc2N)CC1C(=O)OCC (stereo not drawn)
9.4%	28.4%	CCOC(=O)C1CC(C(=O)c2ccccc2N)=NN1Cc1ccccc1 (stereo not drawn)

More lines, now with the values behind:

SMILES	inhibition [1]	inhibition [2]
CCCCN1N=C(C(=O)c2cc(OC)ccc2N)CC1C(=O)OCC (stereo not drawn)	18.6%	-10%
CCCCn1nc(C(=O)c2ccccc2N)cc1C(=O)OCC	5.4%	21.9%
CCOC(=O)c1cc(C(=O)c2cc(OC)ccc2N)nn1Cc1ccccc1	30.5%	19.4%
CCOC(=O)c1cc(C(=O)c2cc(Cl)ccc2N)nn1C	7.3%	14.5%
CCOC(=O)c1cc(C(=O)c2cc(Cl)ccc2N)nn1CC	27.5%	35.5%
CCOC(=O)c1cc(C(=O)c2cc(Cl)ccc2N)n[nH]1	12.8%	40.2%
CCCCn1nc(C(=O)c2cc(Cl)ccc2N)cc1C(=O)OCC	18.7%	7.8%
CCOC(=O)C1CC(C(=O)c2cc(OC)ccc2N)=NN1C (stereo not drawn)	0.6%	-7.8%
CCOC(=O)C1CC(C(=O)c2cc(Cl)ccc2N)=NN1 (stereo not drawn)	19.1%	32.1%
CCOC(=O)c1cc(C(=O)c2cc(OC)ccc2N)nn1CC	24.6%	20.3%
CCCCn1nc(C(=O)c2cc(OC)ccc2N)cc1C(=O)OCC	20.5%	26.2%
CCOC(=O)c1cc(C(=O)c2ccccc2N)nn1CC	12.5%	39.5%
